Experimental data taken from ChEMBL document CHEMBL6096655, “Discovery of a novel, selective CK2 inhibitor class with an unusual basic scaffold” (Eur J Med Chem, 2025).

How the values were obtained:
786-0 [1] = experiment: Antiproliferative activity against human 786-0 cells assessed as inhibition of cell growth at 30 uM measured after 3 to 4 days by MTT assay relative to control; assay type: functional; conditions: time 3-4 day
Outline: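 786-O cells (RPMI, 10% FCS) seeded at 5000 per well and left overnight. Compound was added at a single 30 µM concentration in 1% FCS medium (DMSO max. 0.2%). Cells grew 3–4 days at 37 °C, 5% CO₂, with no medium change, and were read by MTT. Percent inhibition is the mean of duplicates that differed by ≤10%.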

U-937 = experiment: Antiproliferative activity against human U-937 cells assessed as inhibition of cell growth measured after 3 to 4 days by MTT assay; assay type: functional; conditions: time 3-4 day
Outline: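 786-O or U937 cells grown in RPMI with 2 mM L-glutamine, 1% pen/strep and 10% FCS. Cells were seeded at 5000 per well and left overnight, then switched to 1% FCS medium containing compound or DMSO (max. 0.2% final). Growth ran 3–4 days at 37 °C in 5% CO₂ without medium change, followed by MTT read-out. GI50 is the mean ± SD of at least two independent experiments.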

786-0 [2] = experiment: Induction of cell death in human 786-0 cells assessed as cell viability measured after 11 hrs by CellCyteX live-cell microscopy analysis; assay type: functional, cell-based; conditions: dose 10-20 µM
Outline: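 786-O cells seeded at 3×10³ per well and grown 24 h. Compound was then added in culture medium containing 125 nM Cytotox Green, at 0.2% (v/v) final DMSO, and kept at 37 °C in 5% CO₂. Green fluorescence images of dead cells were taken every 3 h by live-cell microscopy and normalized to the DMSO control. Results are representative of three independent measurements.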

[3] = target: Aurora kinase B (Homo sapiens) (UniProt Q96GD4); experiment: Inhibition of human recombinant AURKB at 2 uM by Eurofins kinase assay relative to control
[4] = target: Dual specificity tyrosine-phosphorylation-regulated kinase 1A (Homo sapiens) (UniProt Q13627); experiment: Inhibition of human DYRK1A at 2 uM by Eurofins kinase assay relative to control
[5] = target: Dual specificity tyrosine-phosphorylation-regulated kinase 2 (Homo sapiens) (UniProt Q92630); experiment: Inhibition of human DYRK2 at 2 uM by Eurofins kinase assay relative to control
[6] = target: Vascular endothelial growth factor receptor 3 (Homo sapiens) (UniProt P35916); experiment: Inhibition of human recombinant FLT4 at 2 uM by Eurofins kinase assay relative to control
[7] = target: Serine/threonine-protein kinase haspin (Homo sapiens) (UniProt Q8TF76); experiment: Inhibition of human recombinant GSG2 at 2 uM by Eurofins kinase assay relative to control
[8] = target: Homeodomain-interacting protein kinase 2 (Homo sapiens) (UniProt Q9H2X6); experiment: Inhibition of human recombinant HIPK2 at 2 uM by Eurofins kinase assay relative to control
[9] = target: Mitogen-activated protein kinase 1 (Homo sapiens) (UniProt P28482); experiment: Inhibition of human MAPK1 at 2 uM by Eurofins kinase assay relative to control
[10] = target: Mitogen-activated protein kinase 12 (Homo sapiens) (UniProt P53778); experiment: Inhibition of human recombinant MAPK12 at 2 uM by Eurofins kinase assay relative to control
[11] = target: Hepatocyte growth factor receptor (Homo sapiens) (UniProt P08581); experiment: Inhibition of human MET at 2 uM by Eurofins kinase assay relative to control
[12] = target: Serine/threonine-protein kinase D1 (Homo sapiens) (UniProt Q15139); experiment: Inhibition of human recombinant PRKD1 at 2 uM by Eurofins kinase assay relative to control
[13] = target: Proto-oncogene tyrosine-protein kinase Src (Homo sapiens) (UniProt P12931); experiment: Inhibition of human recombinant SRC at 2 uM by Eurofins kinase assay relative to control
[14] = Upregulation of PARP cleavage in human U-937 cells by measuring signal 1 at 5 uM measured after 48 hrs by immunoblot analysis; assay type: functional
Outline: (§1)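 U937 cells exposed to compound or DMSO for 48 h, then lysed in Laemmli buffer. Lysates were run on 8–16% gradient SDS-PAGE, semi-dry blotted to PVDF and probed for PARP. Detection used IR-fluorescent secondary antibodies. The cleaved/uncleaved PARP signal ratio was obtained by densitometry. Results are representative of two independent experiments.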

[15] = Upregulation of PARP cleavage in human U-937 cells by measuring signal 1 at 15 uM measured after 48 hrs by immunoblot analysis; assay type: functional; outline: as §1
[16] = Upregulation of PARP cleavage in human U-937 cells by measuring signal 2 at 10 uM measured after 48 hrs by immunoblot analysis; assay type: functional; outline: as §1
[17] = Upregulation of PARP cleavage in human U-937 cells by measuring signal 2 at 15 uM measured after 48 hrs by immunoblot analysis; assay type: functional
Outline: (§2)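 U937 lymphoma cells grown in RPMI with 2 mM L-glutamine, 1 % pen/strep and 10 % FCS; exposed to compound or DMSO solvent control for 48 h. Total cellular proteins harvested and immunoblotted with an antibody against phosphorylated CK2-substrate motifs and for PARP. Read-out is the densitometric ratio of cleaved to uncleaved PARP signal. Representative of two independent experiments.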

[18] = Upregulation of PARP cleavage in human U-937 cells by measuring signal 2 at 30 uM measured after 48 hrs by immunoblot analysis; assay type: functional; outline: as §2
[19] = target: T1, Hsp90 co-chaperone Cdc37 (Homo sapiens) (UniProt Q16543); experiment: Inhibition of CDC37 phosphorylation in human 786-O cells at 6 uM measured after 48 hrs by immunoblot analysis relative to control
T1 sequence (whole entry): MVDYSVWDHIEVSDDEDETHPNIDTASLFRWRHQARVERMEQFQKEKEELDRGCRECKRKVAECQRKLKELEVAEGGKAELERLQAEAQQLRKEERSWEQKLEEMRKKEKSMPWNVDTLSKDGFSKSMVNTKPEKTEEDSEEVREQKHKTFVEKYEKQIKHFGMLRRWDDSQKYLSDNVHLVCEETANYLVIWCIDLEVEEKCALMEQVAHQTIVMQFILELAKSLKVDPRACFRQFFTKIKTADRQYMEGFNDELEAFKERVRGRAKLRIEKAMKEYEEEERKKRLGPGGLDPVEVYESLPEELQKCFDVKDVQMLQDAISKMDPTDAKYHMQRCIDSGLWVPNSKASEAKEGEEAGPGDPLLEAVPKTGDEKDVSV

[20] = target: T1, Hsp90 co-chaperone Cdc37 (Homo sapiens); experiment: Inhibition of CDC37 phosphorylation in human 786-O cells at 10 uM measured after 48 hrs by immunoblot analysis relative to control
[21] = target: Eukaryotic translation initiation factor 2 subunit 2 (Homo sapiens) (UniProt P20042); experiment: Inhibition of eIF2beta phosphorylation in human 786-O cells at 6 uM measured after 48 hrs by immunoblot analysis relative to control
[22] = target: Eukaryotic translation initiation factor 2 subunit 2 (Homo sapiens) (UniProt P20042); experiment: Inhibition of eIF2beta phosphorylation in human 786-O cells at 8 uM measured after 48 hrs by immunoblot analysis relative to control

Chain of Eukaryotic translation initiation factor 2 subunit 2 (Homo sapiens) (P20042 whole entry): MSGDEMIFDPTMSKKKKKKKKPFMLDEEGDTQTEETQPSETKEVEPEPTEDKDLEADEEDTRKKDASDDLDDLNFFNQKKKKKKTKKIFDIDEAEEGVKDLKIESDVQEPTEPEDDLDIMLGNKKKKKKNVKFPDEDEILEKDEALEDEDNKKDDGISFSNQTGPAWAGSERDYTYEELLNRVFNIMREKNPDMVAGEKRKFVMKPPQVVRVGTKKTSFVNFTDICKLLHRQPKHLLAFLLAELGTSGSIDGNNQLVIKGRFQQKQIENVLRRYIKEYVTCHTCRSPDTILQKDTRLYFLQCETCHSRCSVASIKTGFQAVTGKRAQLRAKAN
Chain of Mitogen-activated protein kinase 12 (Homo sapiens) (P53778 whole entry): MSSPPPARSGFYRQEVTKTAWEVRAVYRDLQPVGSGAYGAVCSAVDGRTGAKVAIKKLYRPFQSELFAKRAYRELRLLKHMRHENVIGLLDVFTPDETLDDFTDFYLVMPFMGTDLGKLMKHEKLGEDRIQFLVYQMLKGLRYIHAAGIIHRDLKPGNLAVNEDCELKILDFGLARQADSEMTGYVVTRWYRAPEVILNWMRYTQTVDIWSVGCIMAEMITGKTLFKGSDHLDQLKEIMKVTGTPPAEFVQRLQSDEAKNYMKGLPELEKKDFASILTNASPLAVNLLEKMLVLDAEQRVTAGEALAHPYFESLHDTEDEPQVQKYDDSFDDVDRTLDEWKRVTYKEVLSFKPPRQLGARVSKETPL
Chain of Hepatocyte growth factor receptor (Homo sapiens) (P08581 whole entry): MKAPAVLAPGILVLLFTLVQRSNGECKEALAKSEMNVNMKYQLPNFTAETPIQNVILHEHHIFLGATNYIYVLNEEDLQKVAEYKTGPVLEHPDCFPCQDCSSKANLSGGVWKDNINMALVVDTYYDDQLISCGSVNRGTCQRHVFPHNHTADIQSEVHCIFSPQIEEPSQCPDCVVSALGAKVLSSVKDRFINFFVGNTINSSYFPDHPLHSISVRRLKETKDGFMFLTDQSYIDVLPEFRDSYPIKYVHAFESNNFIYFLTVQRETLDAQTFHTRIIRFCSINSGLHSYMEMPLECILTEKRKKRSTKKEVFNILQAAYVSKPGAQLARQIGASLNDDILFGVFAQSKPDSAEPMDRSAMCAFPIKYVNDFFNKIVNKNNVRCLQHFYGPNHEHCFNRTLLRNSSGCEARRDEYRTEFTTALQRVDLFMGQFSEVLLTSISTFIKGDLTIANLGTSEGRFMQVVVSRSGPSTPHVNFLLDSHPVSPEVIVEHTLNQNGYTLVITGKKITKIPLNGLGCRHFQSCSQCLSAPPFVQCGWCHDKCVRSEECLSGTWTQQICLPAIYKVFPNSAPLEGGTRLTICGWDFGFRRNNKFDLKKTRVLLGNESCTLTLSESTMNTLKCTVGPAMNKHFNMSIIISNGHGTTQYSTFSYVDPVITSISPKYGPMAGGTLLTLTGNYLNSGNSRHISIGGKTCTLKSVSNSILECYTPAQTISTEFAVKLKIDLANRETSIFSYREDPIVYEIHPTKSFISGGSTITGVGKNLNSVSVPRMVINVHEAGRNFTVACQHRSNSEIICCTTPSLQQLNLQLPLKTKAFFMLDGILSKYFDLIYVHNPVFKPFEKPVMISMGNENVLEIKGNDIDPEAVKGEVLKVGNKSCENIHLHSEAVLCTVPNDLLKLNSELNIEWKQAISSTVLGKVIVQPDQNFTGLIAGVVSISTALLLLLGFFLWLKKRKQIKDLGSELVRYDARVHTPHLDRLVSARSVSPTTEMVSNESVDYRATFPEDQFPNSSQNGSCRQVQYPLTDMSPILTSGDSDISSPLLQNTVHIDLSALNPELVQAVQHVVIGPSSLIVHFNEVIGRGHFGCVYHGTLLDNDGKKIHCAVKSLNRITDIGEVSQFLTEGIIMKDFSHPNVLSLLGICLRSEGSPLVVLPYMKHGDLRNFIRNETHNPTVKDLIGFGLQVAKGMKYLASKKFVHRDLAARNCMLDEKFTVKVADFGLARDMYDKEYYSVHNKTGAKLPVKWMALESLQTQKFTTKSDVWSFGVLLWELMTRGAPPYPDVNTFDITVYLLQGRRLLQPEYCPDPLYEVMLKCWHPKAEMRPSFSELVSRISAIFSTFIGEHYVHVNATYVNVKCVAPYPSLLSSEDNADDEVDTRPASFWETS
Chain of Vascular endothelial growth factor receptor 3 (Homo sapiens) (P35916 whole entry): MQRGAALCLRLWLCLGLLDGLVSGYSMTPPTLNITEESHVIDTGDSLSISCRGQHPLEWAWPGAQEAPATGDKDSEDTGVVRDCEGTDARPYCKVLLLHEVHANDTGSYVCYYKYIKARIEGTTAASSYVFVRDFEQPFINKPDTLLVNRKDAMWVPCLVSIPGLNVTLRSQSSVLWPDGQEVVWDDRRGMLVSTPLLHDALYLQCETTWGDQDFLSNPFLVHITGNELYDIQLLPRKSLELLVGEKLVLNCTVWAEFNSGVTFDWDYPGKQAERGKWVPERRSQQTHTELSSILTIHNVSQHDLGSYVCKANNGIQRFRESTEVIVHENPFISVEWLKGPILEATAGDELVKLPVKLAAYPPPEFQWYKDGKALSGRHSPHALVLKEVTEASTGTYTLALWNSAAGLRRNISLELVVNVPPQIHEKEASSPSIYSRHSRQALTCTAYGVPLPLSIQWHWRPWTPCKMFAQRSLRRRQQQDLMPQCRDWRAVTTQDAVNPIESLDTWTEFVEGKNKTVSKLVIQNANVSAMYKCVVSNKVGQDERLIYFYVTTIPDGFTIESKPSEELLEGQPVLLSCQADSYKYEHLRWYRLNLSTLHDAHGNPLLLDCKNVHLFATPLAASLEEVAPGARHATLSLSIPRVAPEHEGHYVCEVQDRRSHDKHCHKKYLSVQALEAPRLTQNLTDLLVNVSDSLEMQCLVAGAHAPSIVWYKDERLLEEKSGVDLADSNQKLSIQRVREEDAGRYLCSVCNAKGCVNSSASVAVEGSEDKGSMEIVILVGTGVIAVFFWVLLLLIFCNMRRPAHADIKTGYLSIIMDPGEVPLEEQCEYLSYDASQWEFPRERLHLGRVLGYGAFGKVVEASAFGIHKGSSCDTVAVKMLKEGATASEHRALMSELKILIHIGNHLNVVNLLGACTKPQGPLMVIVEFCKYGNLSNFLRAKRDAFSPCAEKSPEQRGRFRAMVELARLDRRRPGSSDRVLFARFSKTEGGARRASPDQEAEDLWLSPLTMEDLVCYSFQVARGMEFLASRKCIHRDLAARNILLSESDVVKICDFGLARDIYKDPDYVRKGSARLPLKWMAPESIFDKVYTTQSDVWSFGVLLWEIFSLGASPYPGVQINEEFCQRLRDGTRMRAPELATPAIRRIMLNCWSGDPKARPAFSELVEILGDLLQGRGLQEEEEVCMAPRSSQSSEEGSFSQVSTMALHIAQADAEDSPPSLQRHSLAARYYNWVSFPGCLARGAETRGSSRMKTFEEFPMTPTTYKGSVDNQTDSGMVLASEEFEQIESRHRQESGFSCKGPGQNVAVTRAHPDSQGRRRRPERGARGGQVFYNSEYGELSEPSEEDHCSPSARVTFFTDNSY
Chain of Serine/threonine-protein kinase haspin (Homo sapiens) (Q8TF76 whole entry): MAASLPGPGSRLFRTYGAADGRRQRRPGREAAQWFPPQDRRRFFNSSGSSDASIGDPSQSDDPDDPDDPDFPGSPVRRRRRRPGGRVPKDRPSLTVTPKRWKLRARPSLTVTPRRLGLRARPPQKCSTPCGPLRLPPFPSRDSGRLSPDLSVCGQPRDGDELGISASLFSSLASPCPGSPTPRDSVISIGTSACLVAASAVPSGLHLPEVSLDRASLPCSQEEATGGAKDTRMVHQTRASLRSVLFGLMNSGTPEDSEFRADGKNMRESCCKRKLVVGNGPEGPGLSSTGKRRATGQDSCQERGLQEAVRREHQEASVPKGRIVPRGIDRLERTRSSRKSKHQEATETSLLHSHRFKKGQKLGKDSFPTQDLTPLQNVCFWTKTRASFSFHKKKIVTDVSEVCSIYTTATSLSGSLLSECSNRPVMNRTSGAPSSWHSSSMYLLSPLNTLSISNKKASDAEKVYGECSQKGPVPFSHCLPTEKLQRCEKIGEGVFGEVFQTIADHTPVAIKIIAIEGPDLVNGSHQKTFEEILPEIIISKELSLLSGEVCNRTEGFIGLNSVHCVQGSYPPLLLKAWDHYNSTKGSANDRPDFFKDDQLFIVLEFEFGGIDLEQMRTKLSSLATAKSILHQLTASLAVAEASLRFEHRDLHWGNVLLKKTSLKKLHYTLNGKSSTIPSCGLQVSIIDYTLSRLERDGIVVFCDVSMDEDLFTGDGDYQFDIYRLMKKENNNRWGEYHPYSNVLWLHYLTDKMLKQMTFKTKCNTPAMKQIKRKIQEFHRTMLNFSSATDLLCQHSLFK
Chain of Proto-oncogene tyrosine-protein kinase Src (Homo sapiens) (P12931 2-536 limits assumed): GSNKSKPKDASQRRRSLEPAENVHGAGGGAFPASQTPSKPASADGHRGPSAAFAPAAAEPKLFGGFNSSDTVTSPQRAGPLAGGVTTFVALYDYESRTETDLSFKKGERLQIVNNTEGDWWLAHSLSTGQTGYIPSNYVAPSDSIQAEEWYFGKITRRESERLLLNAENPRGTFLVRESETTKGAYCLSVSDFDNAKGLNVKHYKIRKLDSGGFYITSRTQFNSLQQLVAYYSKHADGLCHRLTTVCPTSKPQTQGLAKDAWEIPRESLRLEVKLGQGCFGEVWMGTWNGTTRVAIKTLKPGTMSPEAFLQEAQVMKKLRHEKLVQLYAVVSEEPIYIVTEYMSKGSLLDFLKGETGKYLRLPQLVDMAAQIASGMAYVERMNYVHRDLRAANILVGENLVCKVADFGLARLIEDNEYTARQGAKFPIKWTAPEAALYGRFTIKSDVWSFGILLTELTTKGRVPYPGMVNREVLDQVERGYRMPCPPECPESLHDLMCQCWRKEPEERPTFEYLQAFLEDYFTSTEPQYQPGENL

- GI50 (U-937): 7.5 µM
- inhibition [3]: 4%
- inhibition [4]: 4%
- inhibition [5]: 9%
- inhibition [6]: 5%
- inhibition [7]: 5%
- inhibition [8]: 15%
- inhibition [9]: 2%
- inhibition [10]: 5%
- inhibition [11]: 2%
- inhibition [12]: 10%
- inhibition [13]: 6%
- inhibition [19]: 0%
- inhibition [20]: 12%
- inhibition [21]: 0%
- inhibition [22]: 32%
Compound: Clc1ccc(N2CCN(c3ncnc4sc5c(c34)CCNC5)CC2)cc1.O=C(O)C(F)(F)F
- inhibition at 30 µM (786-0 [1]): 102%
- Activity (786-0 [2]): Dose-dependent-effect
- Activity [14]: 72%
- Activity [15]: 96%
- Activity [16]: 38%
- Activity [17]: 72%
- Activity [18]: 95%
